Data published in ChEMBL document CHEMBL3425405, “Discovery of Small Molecules for Up-Regulating the Translation of Antiamyloidogenic Secretase, a Disintegrin and Metalloproteinase 10 (ADAM10), by Binding to the G-Quadruplex-Forming Sequence in the 5' Untranslated Region (UTR) of Its mRNA” (J Med Chem, 2015).
Calls of active or inactive are those of the source. No cut-off for these calls is given here.

Experiments:
HEK-APP [1] = test: Binding affinity to ADAM10 A10-RNA QGRS (unknown origin) transfected in HEK-APP cells assessed as increase in ADAM10 protein expression at 0.5 uM after 48 hrs by Western blotting method; assay type: cell-based
How it was run: (§1)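 HEK-APP cells (DMEM, 10% FBS, 2 mM glutamine, 0.2 mg/mL G418) treated with 0, 0.5, 0.75, 1 or 1.5 μM compound for 48 h. Lysates in Tris/NaCl/EDTA/1% Triton buffer immunoblotted for ADAM10, APP and β-actin; conditioned medium blotted for sAPPα. Signal by densitometry, normalized to β-actin, relative to blank control; mean ± SD, three independent experiments.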

HEK-APP [2] = test: Binding affinity to ADAM10 A10-RNA QGRS (unknown origin) transfected in HEK-APP cells assessed as increase in ADAM10 protein expression at 0.75 uM after 48 hrs by Western blotting method; assay type: cell-based; how it was run: as §1
HeLa [3] = test: Binding affinity to ADAM10 A10-RNA QGRS (unknown origin) transfected in human HeLa cells assessed as increase in ADAM10 translation efficiency at 2.5 uM after 24 hrs by Renilla/firefly dual luciferase reporter assay; assay type: cell-based
How it was run: (§2)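 HeLa cells transfected with 0.8 μg A10-Wt, A10-Mut or A10-Del plasmid (G-quadruplex motif upstream of Renilla in psiCHECK-2). Screening: 24 h at a single 2 μM concentration. Follow-up: plasmid for 12 h, then 0, 0.5, 1 or 2.5 μM for 24 h. Renilla normalized to firefly, relative to untreated control; mean ± SD of three independent measurements.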

HeLa [4] = test: Binding affinity to N-Ras RNA QGRS (unknown origin) transfected in human HeLa cells assessed as increase in ADAM10 translation efficiency at 2.5 uM after 24 hrs by Renilla/firefly dual luciferase reporter assay; assay type: cell-based
How it was run: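 HeLa cells carrying luciferase reporter plasmids with the N-Ras, Bcl-2 or VEGF 5′-UTR quadruplex (or its mutant) treated with compound up to 2.5 μM for 24 h. Renilla/firefly luciferase activity then measured.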

HeLa [5] = test: Binding affinity to ADAM10 5'-UTR RNA QGRS (unknown origin) transfected in human HeLa cells assessed as increase in ADAM10 translation efficiency at 1 uM after 24 hrs by Renilla/firefly dual luciferase reporter assay; assay type: cell-based
How it was run: (§3)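 HeLa cells transfected with 0.8 μg 5′UTR-Wt or 5′UTR-Mut dual-luciferase plasmid. After 12 h, incubated 24 h with 0, 0.5, 1 or 2.5 μM compound. Renilla luciferase normalized to firefly and expressed relative to the ligand-free control; mean ± SD of three independent experiments, each in triplicate.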

HeLa [6] = test: Binding affinity to ADAM10 A10-mutant RNA QGRS (unknown origin) transfected in human HeLa cells assessed as increase in ADAM10 translation efficiency at 0.5 to 2.5 uM after 24 hrs by Renilla/firefly dual luciferase reporter assay; assay type: cell-based; how it was run: as §2
[7] = Drug accumulation in cytoplasm of APP expressing HEK cells at 2 uM after 2 hrs by confocal microscopy; assay type: ADME, cell-based; conditions: human, hek293, 2 h
HEK293 [8] = test: Effect on APP protein expression in APP expressing HEK cells at 0.5 to 1.5 uM after 48 hrs by Western blotting method; assay type: functional, cell-based; conditions: Homo sapiens; how it was run: as §1
[9] = Binding affinity to ADAM10 A10-RNA QGRS (unknown origin) by microscale thermophoresis method
HeLa [10] = test: Toxicity against human HeLa cells assessed as effect on cell morphology at 0.5 to 2.5 uM after 24 hrs; assay type: cell-based
How it was run: (§4)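 HeLa cells inspected for cell number and morphology before the luciferase read-out, after reporter-plasmid transfection and 24 h exposure to 0, 0.5, 1 or 2.5 μM compound.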

HEK293 [11] = test: Reduction in Abeta40 protein production in APP expressing HEK cells at 1 uM after 48 hrs by ELISA method; assay type: functional, Homo sapiens; parameters: scale not given: the % may be the effect or the level left
How it was run: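 HEK-APP cells treated 48 h with increasing compound concentrations (0.75, 1, 1.5 μM). Secreted Aβ40 in equal amounts of conditioned medium quantified by sandwich ELISA. Values expressed relative to blank control; mean ± SD of three independent experiments.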

[12] = Toxicity against APP expressing HEK cells assessed as reduction in cell viability after 48 hrs by MTT assay; assay type: cell-based, HEK293; conditions: human
HeLa [13] = test: Binding affinity to ADAM10 5'-UTR RNA QGRS (unknown origin) transfected in human HeLa cells assessed as increase in ADAM10 translation efficiency at 0.5 uM after 24 hrs by Renilla/firefly dual luciferase reporter assay; assay type: cell-based; how it was run: as §3
HeLa [14] = test: Binding affinity to ADAM10 5'-UTR mutant RNA QGRS (unknown origin) transfected in human HeLa cells assessed as increase in ADAM10 translation efficiency at 2.5 uM after 24 hrs by Renilla/firefly dual luciferase reporter assay; assay type: cell-based; how it was run: as §3
HEK-APP [15] = test: Binding affinity to ADAM10 A10-RNA QGRS (unknown origin) transfected in HEK-APP cells assessed as increase in ADAM10 protein expression at 1.5 uM after 48 hrs by Western blotting method; assay type: cell-based; how it was run: as §1
[16] = Binding affinity to ADAM10 A10-RNA QGRS (unknown origin) assessed as increase in RNA-ligand complexes at 0.5 to 10 fold excess compound level by native gel electrophoresis method
How it was run: (§5)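 A10-RNA-Wt labeled with Cy3/Cy5 folded in 100 mM KCl, 10 mM Tris-HCl, 0.1 mM EDTA (pH 7.5): 95 °C for 5 min, then cooled to room temperature over 90 min. RNA (2 μM) incubated 5 min at room temperature in the dark with 0, 0.5, 1, 5 or 10-fold excess compound. Run on native 16% polyacrylamide gel at 4 °C.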

HeLa [17] = test: Binding affinity to ADAM10 5'-UTR RNA QGRS (unknown origin) transfected in human HeLa cells assessed as increase in ADAM10 translation efficiency at 2.5 uM after 24 hrs by Renilla/firefly dual luciferase reporter assay; assay type: cell-based; how it was run: as §3
HeLa [18] = test: Toxicity against human HeLa cells assessed as effect on cell number at 0.5 to 2.5 uM after 24 hrs; assay type: cell-based; how it was run: as §4
HeLa [19] = test: Binding affinity to ADAM10 A10-RNA QGRS (unknown origin) transfected in human HeLa cells assessed as increase in ADAM10 translation efficiency at 0.5 uM after 24 hrs by Renilla/firefly dual luciferase reporter assay; assay type: cell-based; how it was run: as §2
[20] = Binding affinity to ADAM10 A10-RNA QGRS (unknown origin) assessed as reduction in RNA G-quadruplex bands at 0.5 to 10 fold excess compound level by native gel electrophoresis method; how it was run: as §5
[21] = Binding affinity to 5'-end biotinylated ADAM10 A10-RNA QGRS (unknown origin) by surface plasmon resonance assay method
How it was run: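 SPR with 5′-biotinylated A10-RNA-Wt or A10-RNA-Mut immobilized on a neutravidin chip in running buffer (50 mM Tris-HCl pH 7.5, 100 mM KCl). Ligand serial dilutions in running buffer injected at 20 μL/min for association, then dissociation. Chip regenerated with 50 mM NaOH between runs.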

In the case of `CCn1c2ccccc2c2cc(/C=C/c3cc(N4CCN(C)CC4)c4ccccc4[n+]3C)ccc21.[I-]`, the Activity (HEK-APP [1]) is reported as 20.2%, the Activity (HEK-APP [2]) is reported as 55.1% and the Activity (HeLa [3]) is reported as 87.3%. For the same compound, the Activity (HeLa [4]) was 20%, the Activity (HeLa [5]) was 22.5% and the Activity (HeLa [6]) was “inactive”. The Drug uptake [7] was “Active”, the Activity (HEK293 [8]) was “inactive” and the Kd [9] was 4.9 µM. For the same compound, the Activity (HeLa [10]) was “Non-toxic”, the Activity (HEK293 [11]) was 20.7% and the IC50 at 48 h [12] was 10.7 µM. For the same compound, the Activity (HeLa [13]) was 9.7%, the Activity (HeLa [14]) was “inactive” and the Activity (HEK-APP [15]) was 92.9%. The Activity [16] was “Active”, the Activity (HeLa [17]) was 44.8% and the Activity (HeLa [18]) was “Non-toxic”. The Activity (HeLa [19]) was 14.1%, the Activity [20] was “Active” and the Kd [21] was 6.1 µM.
